Assay results published in paper PMC3457677 (International Journal of Nanomedicine, 2012).
In brackets after ≈: the same amount, converted by molar mass.

What was measured:
[1] = cited from earlier work
[2] = test system: human hepatocellular liver carcinoma (HepG2) cell line; test: MTT cytotoxicity assay; format: cell-based; conditions: HepG2, 72 h, read-out: IC50 (μg/mL) on cell lines HepG2
Method in brief: (§1)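 Cells were grown in DMEM with 10% FBS and 1% antibiotics at 37°C under 5% CO2 and seeded in 96-well plates at 5 × 10^4 cells/well (A549: 5 × 10^3) until confluent. Free or SLN-encapsulated compound was added for 72 h. After a PBS wash, MTT (25 μg/mL) was given for 2 h, formazan was dissolved in DMSO and read at 550 nm. IC50 came from a four-parameter logistic fit; n = 6.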

[3] = test system: human breast adenocarcinoma (MDA-MB-231) cell line; test: MTT cytotoxicity assay; format: cell-based; conditions: MDA-MB-231, 72 h, read-out: IC50 (μg/mL) on cell lines MDA-MB-231
Method in brief: as §1

[4] = test system: human breast adenocarcinoma with estrogen receptor (MCF7) cell line; test: MTT cytotoxicity assay; format: cell-based; conditions: MCF7, 72 h, read-out: IC50 (μg/mL) on cell lines MCF7
Method in brief: as §1

[5] = test system: human oral squamous cell carcinoma (Ca9-22) cell line; test: MTT cytotoxicity assay; format: cell-based; conditions: Ca9-22, 72 h, read-out: IC50 (μg/mL) on cell lines Ca9-22
Method in brief: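 Ca9-22 cells grown in DMEM with 10% FBS and 1% antibiotics at 37°C, 5% CO2. Seeded at 5 × 10^4 cells/well and grown to confluence. Free or SLN-encapsulated test compound (added solution at 40 μg/mL) applied for 72 hours. After a PBS wash, MTT (25 μg/mL) for 2 h, then DMSO. Absorbance read at 550 nm; IC50 from a four-parameter logistic fit.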

[6] = test system: human lung carcinoma (A549) cell line; test: MTT cytotoxicity assay; format: cell-based; conditions: A549, 72 h, read-out: IC50 (μg/mL) on cell lines A549
Method in brief: as §1

[7] = Biodistribution in tissues and organs after intravenous administration; format: in vivo; conditions: Wistar rats, 4.7 mg/kg intravenous, 30 minutes
[8] = Solubility of PK-L4 in aqueous and receptor media; format: physicochemical; conditions: compared: pH 7.4 PBS, pH 7.4 PBS containing 1% F-68, pH 7.4 PBS containing 1% F-127
[9] = In vivo pharmacokinetics after intravenous bolus; set-up: species or system Wistar rats; conditions: male, Wistar, rat, plasma, 4.7 mg/kg
Method in brief: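 Fasted male Wistar rats (200–250 g) under urethane anaesthesia received a jugular vein injection of 4.7 mg/kg. The free-drug solution was in ethanol/PEG 400/tetraglycol/water. Heart blood (0.3 mL) was taken at set times, and plasma was extracted with dichloromethane using diclofenac as internal standard, then analysed by HPLC-ECD. A compartment model was fitted; AUC0–∞ by trapezoidal rule plus extrapolation, Cl = dose/AUC0–∞; n = 3.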

In vitro release study = format: physicochemical; conditions: pH 7.4 PBS containing 1% F-127
Method in brief: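 Dialysis bags (MWCO 12,000–14,000 Da, pre-soaked 12 h in water) held 1 mL SLN suspension in 100 mL pH 7.4 phosphate buffer with 1% Pluronic F-127 (sink) at 37°C. At intervals, 1 mL receiver aliquots were withdrawn and replaced with fresh medium. Drug was quantified by C18 HPLC with electrochemical detection. Release percentage was fitted to kinetic models; n = 4.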

[10] = cited from earlier work; remark: listed apart in the source

Row | SMILES | half-life in plasma [1] [min] | IC50 [2] [µg/mL] | IC50 [3] [µg/mL] | IC50 [4] [µg/mL] | IC50 [5] [µg/mL] | IC50 [6] [µg/mL] | Main sites of PK-L4 deposition in tissues [7] | Solubility of PK-L4 in receptor media [8] | AUC(0-inf) [9] [ng·h/mL] | MRT [9] [min] | Vd [9] [L/kg] | clearance [9] [mL/min/kg] | half-life ([9]; half-life alpha, after intravenous bolus, rat plasma) [min] | Best-fitting release kinetics model (In vitro release study) | Solubility in water and biocompatible media [10]
1 | COc1cc(NS(C)(=O)=O)ccc1Nc1c2ccccc2nc2ccccc12 [Amsacrine] | 20 to 30 |  |  |  |  |  |  |  |  |  |  |  |  |  | 
2 | COc1cccc2c1C(=O)c1c(O)c3c(c(O)c1C2=O)C[C@@](O)(C(=O)CO)C[C@@H]3O[C@H]1C[C@H](N)[C@H](O)[C@H](C)O1 [Doxorubicin solution, reference compound] |  | 0.11 (≈ 0.202 µM) | 0.51 (≈ 0.938 µM) | 0.43 (≈ 0.791 µM) | 0.14 (≈ 0.258 µM) | 0.4 (≈ 0.736 µM) |  |  |  |  |  |  |  |  | 
3 | COc1ccc(Nc2c3ccccc3nc3occ(Cl)c23)cc1 [PK-L4, 3-Chloro-4-[(4-methoxyphenyl)amino]furo[2,3-b]quinoline] |  | 0.04 (≈ 0.123 µM) | 2.14 (≈ 6.59 µM) | 8.47 (≈ 26.1 µM) | 0.04 (≈ 0.123 µM) | 0.11 (≈ 0.339 µM) | mainly located in the spine, followed by the lungs, brain, small intestine, and heart | pH 7.4 PBS containing 1% F-127 exhibited the best solubility | 1160 ± 87 | 61 ± 8.7 | 4.12 ± 0.395 | 67.9 | 4.68 ± 1.38 | Higuchi order | water insoluble
